From PMC2232887 (The Journal of General Physiology, 2000)
pKi: −log10 of the molar value. Where “and” joins values, the source holds several entries; their conditions need not be identical. Equal entries are not always repeated. Where two headings read alike, the source gives them in different places.

How the values were obtained:
[1] = test system: heteromeric RETα+β channels; format: biochemical, bovine; settings: 10 μM L-cis diltiazem, saturating (2 mM) cGMP
[2] = target: hybrid OLFα+RETβ channels (UniProt Q00195+Q28181); format: biochemical; settings: for block of channels by L-cis diltiazem: 10 μM L-cis diltiazem
Procedure, shortened: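 Xenopus oocytes were co-injected with olfactory α and rod β subunit mRNAs. Inside-out patches were recorded at 21–24°C in standard patch solution (115 mM NaCl, 5 EGTA, 1 EDTA, 5 HEPES, pH 7.5), held at −75 mV. Rod β incorporation was checked by applying 10 μM l-cis diltiazem. Currents were normalised to Imax at 2 mM cGMP.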

native rod CNG channels = assay: Inside-out patch recording of native rod CNG channels from rod outer segments; format: biochemical, tiger salamanders (Ambystoma tigrinum); settings: for effect on the kinetics, cGMP sensitivity, or maximal current: in the absence of genistein
Procedure, shortened: (§1)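 Dark-adapted (1 h) tiger salamanders were anaesthetised in ice-cold […] (1 g/liter, 20 min). Retinas were triturated under dim red light, and inside-out patches were excised from rod or cone outer segments. Pipettes were 3–5 MΩ (115 mM NaCl, 5 EGTA, 1 EDTA, 5 HEPES, pH 7.5). Held at −75 mV; currents normalised to 2 mM cGMP Imax. Closed channels were pre-exposed 1 min to test compound, then given 2 mM cGMP. Ki from modified Hill fit.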

[3] = target: T1, heteromeric OLFα+β channels (Rattus norvegicus, UniProt Q00195+Q64359); format: biochemical; settings: closed and fully activated channels
T1 sequence (Q00195 1-664): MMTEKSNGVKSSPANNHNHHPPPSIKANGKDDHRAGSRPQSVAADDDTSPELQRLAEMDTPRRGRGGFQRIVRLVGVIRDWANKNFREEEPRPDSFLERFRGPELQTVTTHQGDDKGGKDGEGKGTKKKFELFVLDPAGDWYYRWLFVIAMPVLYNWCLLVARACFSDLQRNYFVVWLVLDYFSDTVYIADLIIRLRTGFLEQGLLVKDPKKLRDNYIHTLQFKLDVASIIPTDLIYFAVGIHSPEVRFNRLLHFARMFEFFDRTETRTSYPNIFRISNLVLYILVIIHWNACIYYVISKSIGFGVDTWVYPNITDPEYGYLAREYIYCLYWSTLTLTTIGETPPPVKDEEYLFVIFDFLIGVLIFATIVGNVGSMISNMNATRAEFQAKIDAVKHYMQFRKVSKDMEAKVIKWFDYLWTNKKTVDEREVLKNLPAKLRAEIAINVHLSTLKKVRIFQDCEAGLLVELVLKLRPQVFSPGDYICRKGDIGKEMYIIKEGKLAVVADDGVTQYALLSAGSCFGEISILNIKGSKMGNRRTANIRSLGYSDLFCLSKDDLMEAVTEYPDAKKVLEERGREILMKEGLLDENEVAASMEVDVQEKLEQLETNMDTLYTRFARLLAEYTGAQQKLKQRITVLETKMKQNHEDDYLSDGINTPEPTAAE
T1 sequence (Q64359 1-575): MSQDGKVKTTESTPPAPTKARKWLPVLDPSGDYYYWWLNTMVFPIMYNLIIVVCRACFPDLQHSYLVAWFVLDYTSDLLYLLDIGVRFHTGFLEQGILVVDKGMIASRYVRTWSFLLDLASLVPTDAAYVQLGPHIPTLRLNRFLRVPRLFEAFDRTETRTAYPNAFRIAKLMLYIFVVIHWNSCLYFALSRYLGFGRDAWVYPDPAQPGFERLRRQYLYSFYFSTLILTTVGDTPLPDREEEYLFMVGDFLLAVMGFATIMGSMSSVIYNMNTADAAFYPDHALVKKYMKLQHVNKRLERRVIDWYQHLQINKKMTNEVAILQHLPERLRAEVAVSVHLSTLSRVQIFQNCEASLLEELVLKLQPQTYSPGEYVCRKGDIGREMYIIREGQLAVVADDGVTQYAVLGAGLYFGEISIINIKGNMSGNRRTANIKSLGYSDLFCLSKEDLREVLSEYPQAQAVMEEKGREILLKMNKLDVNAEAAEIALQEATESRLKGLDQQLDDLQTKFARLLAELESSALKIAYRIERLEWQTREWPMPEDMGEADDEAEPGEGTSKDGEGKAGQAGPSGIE

[4] = target: heteromeric RETα+β channels (Bos taurus, UniProt Q00194); format: biochemical, bovine
[5] = test system: native olfactory CNG channels; format: biochemical, tiger salamanders
Procedure, shortened: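 Olfactory epithelium from land-phase tiger salamanders was digested with papain for 18–22 min at 21°C, washed 10 min in ice-cold solution and triturated to single neurons. Excised patches used 10–20 MΩ pipettes. Held at −75 mV; currents normalised to 2 mM cGMP Imax; mean ± SEM.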

[6] = target: T2, homomeric RETα channels (α subunits of the bovine rod photoreceptor CNG channel) (Bos taurus, UniProt Q00194); format: biochemical
T2 sequence (Q00194 1-690): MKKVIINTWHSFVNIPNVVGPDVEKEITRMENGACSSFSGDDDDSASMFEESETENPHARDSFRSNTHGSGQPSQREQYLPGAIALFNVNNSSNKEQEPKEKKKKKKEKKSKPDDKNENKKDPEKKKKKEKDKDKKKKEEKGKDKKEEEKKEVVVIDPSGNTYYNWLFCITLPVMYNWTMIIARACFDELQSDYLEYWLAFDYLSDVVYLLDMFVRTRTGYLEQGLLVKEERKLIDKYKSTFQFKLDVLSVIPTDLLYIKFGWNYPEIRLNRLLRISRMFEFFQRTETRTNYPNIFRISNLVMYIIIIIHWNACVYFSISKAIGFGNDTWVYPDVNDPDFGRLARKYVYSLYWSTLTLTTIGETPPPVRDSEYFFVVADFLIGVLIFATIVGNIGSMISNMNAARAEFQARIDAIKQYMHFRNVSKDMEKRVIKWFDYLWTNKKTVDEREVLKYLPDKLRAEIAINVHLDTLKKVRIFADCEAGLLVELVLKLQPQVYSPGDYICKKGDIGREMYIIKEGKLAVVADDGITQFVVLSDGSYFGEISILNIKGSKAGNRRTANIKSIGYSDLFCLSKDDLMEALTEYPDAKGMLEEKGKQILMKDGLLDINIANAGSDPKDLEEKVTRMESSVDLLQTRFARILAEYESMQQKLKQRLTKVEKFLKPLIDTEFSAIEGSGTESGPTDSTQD
Procedure, shortened: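 Bovine rod CNG α-subunit cRNA was injected into Xenopus oocytes (50 nl at 1 ng/nl). After 2–7 d, vitelline membrane was removed. Inside-out patches were recorded at 21–24°C with 2–3 MΩ pipettes in standard patch solution (115 mM NaCl, 5 EGTA, 1 EDTA, 5 HEPES, pH 7.5), held at −75 mV. Perfusion switched in 50 ms. Test compound (DMSO stock) was applied before or after 2 mM cGMP. Ki and Hill coefficient from modified Hill fit.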

native cone CNG channels = assay: Inside-out patch recording of native cone CNG channels from cone outer segments; format: biochemical, tiger salamanders (Ambystoma tigrinum)
Procedure, shortened: as §1

[7] = target: T3, homomeric OLFα channels (rat olfactory CNG channels) (Rattus norvegicus, UniProt Q00195); format: biochemical; settings: concentrations up to 500 μM
T3 sequence (Q00195 1-664): T1 sequence (Q00195 1-664)

[8] = closed channels, saturating genistein (500 μM)
[9] = fully activated, saturating cGMP (2 mM)

Sequence of hybrid OLFα+RETβ channels (Q28181 whole entry, one chain of several): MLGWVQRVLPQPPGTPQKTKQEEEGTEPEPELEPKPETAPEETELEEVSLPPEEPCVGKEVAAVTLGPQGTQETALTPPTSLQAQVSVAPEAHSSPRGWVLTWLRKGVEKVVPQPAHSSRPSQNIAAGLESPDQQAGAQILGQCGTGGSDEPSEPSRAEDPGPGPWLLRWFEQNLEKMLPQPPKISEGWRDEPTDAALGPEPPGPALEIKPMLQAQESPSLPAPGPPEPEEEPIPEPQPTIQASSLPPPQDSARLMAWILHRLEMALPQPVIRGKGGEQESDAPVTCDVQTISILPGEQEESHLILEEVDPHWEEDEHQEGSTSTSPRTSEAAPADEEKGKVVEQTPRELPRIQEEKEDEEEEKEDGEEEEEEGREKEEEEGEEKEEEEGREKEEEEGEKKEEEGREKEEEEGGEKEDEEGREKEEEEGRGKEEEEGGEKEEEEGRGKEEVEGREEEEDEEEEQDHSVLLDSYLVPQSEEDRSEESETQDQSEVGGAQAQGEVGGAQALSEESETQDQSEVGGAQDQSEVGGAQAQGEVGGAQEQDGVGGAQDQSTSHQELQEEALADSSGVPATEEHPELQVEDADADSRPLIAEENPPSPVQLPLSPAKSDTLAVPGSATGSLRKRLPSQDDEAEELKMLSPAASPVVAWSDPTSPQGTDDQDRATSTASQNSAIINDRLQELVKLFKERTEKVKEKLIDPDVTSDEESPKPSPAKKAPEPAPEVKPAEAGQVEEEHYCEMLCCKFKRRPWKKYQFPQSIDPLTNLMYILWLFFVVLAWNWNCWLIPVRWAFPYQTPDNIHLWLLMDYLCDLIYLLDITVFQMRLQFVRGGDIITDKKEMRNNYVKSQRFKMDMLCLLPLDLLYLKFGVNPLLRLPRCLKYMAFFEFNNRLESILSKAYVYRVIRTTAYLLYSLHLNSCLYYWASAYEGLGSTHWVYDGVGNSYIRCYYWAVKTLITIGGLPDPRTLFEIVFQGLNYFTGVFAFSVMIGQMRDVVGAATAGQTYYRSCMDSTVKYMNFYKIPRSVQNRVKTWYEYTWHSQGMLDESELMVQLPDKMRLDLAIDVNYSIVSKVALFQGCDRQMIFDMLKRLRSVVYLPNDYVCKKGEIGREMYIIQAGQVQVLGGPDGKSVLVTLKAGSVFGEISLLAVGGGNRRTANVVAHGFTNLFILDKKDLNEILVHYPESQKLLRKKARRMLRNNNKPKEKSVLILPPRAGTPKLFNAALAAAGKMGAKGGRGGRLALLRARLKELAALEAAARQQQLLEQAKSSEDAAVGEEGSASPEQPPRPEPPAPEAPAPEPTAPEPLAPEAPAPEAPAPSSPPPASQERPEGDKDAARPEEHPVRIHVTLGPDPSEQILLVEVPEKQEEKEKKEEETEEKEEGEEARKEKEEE
Sequence of heteromeric RETα+β channels (Bos taurus, UniProt Q00194) (Q28181 whole entry partner, one chain of several): as the sequence (Q28181 whole entry, one chain of several) above

For COc1ccc([C@H]2Sc3ccccc3N(CCN(C)C)C(=O)[C@H]2OC(C)=O)cc1 (relative stereo) [L-cis diltiazem], the “inhibition of channels by L-cis diltiazem” value (“inhibition of channels” for short) ([1]; RETα to RETβ mRNA ratio 1:5) was 50%, the “inhibition of channels” value ([1]; RETα to RETβ mRNA ratio 1:8) was 78% and the “inhibition of channels” value ([1]; RETα to RETβ mRNA ratio 1:10) was 80%. The “block of channels by L-cis diltiazem” value ([2]; OLFα to RETβ mRNA ratio 1:1.5) was 36.8 ± 2.9% and the “block of channels by L-cis diltiazem” value ([2]; OLFα to RETβ mRNA ratio 1:3) was 32.8 ± 1.4%.
With Nc1ncnc2c1ncn2[C@@H]1O[C@H](COP(=O)(O)OP(=O)(O)NP(=O)(O)O)[C@@H](O)[C@H]1O [AMP-PNP, adenylylimidodiphosphate] the “effect on the kinetics, cGMP sensitivity, or maximal current” value (native rod CNG channels) was “no effect”.
With O=CN/C=C/c1cc(O)ccc1O [erbstatin] the “effect on the kinetics, cGMP sensitivity, or maximal current” value (native rod CNG channels) was “no effect”.
With O=c1c(-c2ccc(O)cc2)coc2cc(O)cc(O)c12 [genistein] the “genistein inhibition compared with native olfactory channels” value [3] was “inhibited to an even greater extent than were native olfactory channels”, the “Hill coefficient of genistein inhibition” value ([4]; closed channels) was ~2 and ~1 and the “Hill coefficient of genistein inhibition” value ([4]; open, fully activated channels) was roughly 1. For the same compound, the “time constant of genistein inhibition” value ([4]; open, fully activated channels) was roughly 1 s, the “maximal inhibition of closed channels by saturating genistein” value (“maximal inhibition of closed channels” for short) [5, 8] was 28 ± 4% and the “inhibition of fully activated channels by genistein” value (from here on “inhibition … by genistein”) [5, 9] was 11 ± 4%. For the same compound, the “τ of slowly activating CNG current component after genistein pretreatment” value (native rod CNG channels; closed channels pre-exposed to 100 μM genistein for 1 min, then 2 mM cGMP) was 8.5 s, the “maximal inhibition of closed channels” value (native rod CNG channels; [8]) was 61 ± 8% and the “inhibition … by genistein” value (native rod CNG channels; [9]) was 31 ± 4%. The “time constant of genistein inhibition” value (native rod CNG channels; open, fully activated channels) was 1.2 s, the “Hill coefficient of genistein inhibition” value ([6]; closed channels) was roughly 2 and the “inhibition … by genistein” value [6, 9] was 67 ± 4%. The “Hill coefficient of genistein inhibition” value ([6]; open, fully activated channels) was roughly 1, the “time constant of genistein inhibition” value ([6]; open, fully activated channels) was 9 s and the pKi ([6]; read-out: apparent K i for genistein, closed channels) was 5.40. For the same compound, the “maximal inhibition of closed channels” value (native cone CNG channels; [8]) was 50 ± 3%, the “inhibition … by genistein” value (native cone CNG channels; [9]) was 37 ± 3% and the “genistein inhibition of closed channels” value ([7]; closed channels) was “fails to inhibit”. The “genistein inhibition of fully activated channels” value ([7]; fully activated channels) was “fails to inhibit” and the “effect of genistein on hybrid channels” value ([2]; closed and fully activated states) was “no effect”.
